From ChEMBL document CHEMBL1157867, “Synthesis of substituted acridinyl pyrazoline derivatives and their evaluation for anti-inflammatory activity” (Eur J Med Chem, 2010)

Columns and labels:
Mus musculus [1] = experiment: Analgesic activity in albino mouse assessed as decrease in acetic acid-induced writhing at 50 mg/kg, ip administered 30 mins before acetic acid challenge measured after 1 hr relative to control; type: functional; parameters: scale not given: the % may be the effect or the level left; conditions: route intraperitoneal
In short: (§1)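 Mice of 15–25 g; compounds dissolved in propylene glycol. Acetic acid 0.5%, 0.25 mL/mouse, injected intraperitoneally 30 min after dosing. Mean number of writhes per group counted, and percent decrease versus control calculated after 60 min.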

[2] = Toxicity in ip dosed albino mouse; type: organism-based; conditions: in vivo, read-out: ALD50
In short: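 Acute lethal dose (ALD50) determined in albino mice of 15–25 g, given food pellets and water ad libitum. Compounds were dissolved in propylene glycol. The procedure followed a previously published method.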

Rattus norvegicus [3] = experiment: Antiinflammatory activity in Charles Foster albino rat assessed as carrageenan-induced paw edema at 50 mg/kg, po administered 1 hr before carrageenan challenge measured after 3 hrs relative to control; type: functional
In short: (§2)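 Charles-Foster albino rats of either sex, pregnant females excluded, 70–95 days old, 120–175 g, food and water ad libitum. Groups of six. Compounds in propylene glycol given orally 1 h before 0.05 mL of 1% carrageenan in 0.9% saline, injected under the plantar aponeurosis of the right hind paw. Paw volume read by plethysmometer before and 3 h after injection. Inhibition (%) = (1 − Vt/Vc) × 100.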

Rattus norvegicus [4] = experiment: Antiinflammatory activity in Charles Foster albino rat assessed as carrageenan-induced paw edema at 25 mg/kg, po administered 1 hr before carrageenan challenge measured after 3 hrs relative to control; type: functional; in short: as §2
Mus musculus [5] = experiment: Analgesic activity in albino mouse assessed as decrease in acetic acid-induced writhing at 25 mg/kg, ip administered 30 mins before acetic acid challenge measured after 1 hr relative to control; type: functional; parameters: scale not given: the % may be the effect or the level left; conditions: route intraperitoneal; in short: as §1
Mus musculus [6] = experiment: Analgesic activity in albino mouse assessed as decrease in acetic acid-induced writhing at 100 mg/kg, ip administered 30 mins before acetic acid challenge measured after 1 hr relative to control; type: functional; parameters: scale not given: the % may be the effect or the level left; conditions: route intraperitoneal; in short: as §1
Rattus norvegicus [7] = experiment: Antiinflammatory activity in Charles Foster albino rat assessed as carrageenan-induced paw edema at 100 mg/kg, po administered 1 hr before carrageenan challenge measured after 3 hrs relative to control; type: functional; in short: as §2

Row | SMILES | Activity (Mus musculus [1]) [%] | LD50 [2] [mg/kg] | Activity (Rattus norvegicus [3]) [%] | Activity (Rattus norvegicus [4]) [%] | Activity (Mus musculus [5]) [%] | Activity (Mus musculus [6]) [%] | Activity (Rattus norvegicus [7]) [%]
1 | CC1=NN(c2c3ccccc3nc3ccc(Cl)cc23)C(=O)C1 | 12.6 | > 1000 | 13.5 | – | – | – | –
2 | O=C1CC(CBr)=NN1c1c2ccccc2nc2ccccc12 | 13.2 | > 1000 | 12.8 | – | – | – | –
3 | CCCCC1C(=O)N(c2ccccc2)N(c2ccccc2)C1=O [PHENYLBUTAZONE] | – | – | – | 31.4 | 31 | 42.6 | 63.4
4 | O=C1CC(CBr)=NN1c1c2ccccc2nc2c(Cl)cc(Cl)cc12 | 18.6 | > 1000 | 20.7 | – | – | – | –
5 | O=C1CC(CSc2nnc(-c3ccncc3)o2)=NN1c1c2ccccc2nc2ccc(Cl)cc12 | 30.6 | > 1000 | 27.2 | – | – | – | –
6 | CC(=O)Oc1ccccc1C(=O)O [ASPIRIN] | – | – | – | 30.25 | 30.2 | 59.3 | 60.8
7 | COc1cc(Cl)c2nc3ccccc3c(N3N=C(CBr)CC3=O)c2c1 | 16.3 | > 1000 | 18.6 | – | – | – | –
8 | COc1ccc2nc3ccccc3c(N3N=C(CSc4nnc(-c5ccncc5)o4)CC3=O)c2c1 | 29.7 | > 1000 | 31.2 | – | – | – | –
9 | CC1=NN(c2c3ccccc3nc3ccc(Br)cc23)C(=O)C1 | 12.9 | > 1000 | 12.6 | – | – | – | –
10 | COc1cc(Cl)c2nc3ccccc3c(N3N=C(C)CC3=O)c2c1 | 13.4 | > 1000 | 14.4 | – | – | – | –
11 | O=C1CC(CSc2nnc(-c3ccncc3)o2)=NN1c1c2ccccc2nc2c(Cl)cc(Cl)cc12 | 33.5 | > 1000 | 40.8 | 32.1 | 30.6 | 42.4 | –
12 | O=C1CC(CSc2nnc(-c3ccncc3)o2)=NN1c1c2ccccc2nc2ccc(Br)cc12 | 28.8 | > 1000 | 31.5 | – | – | – | –
13 | O=C1CC(CSc2nnc(-c3ccncc3)o2)=NN1c1c2ccccc2nc2ccccc12 | 25.9 | > 1000 | 24.1 | – | – | – | –
14 | COc1ccc2nc3ccccc3c(N3N=C(C)CC3=O)c2c1 | 10.8 | > 1000 | 11.5 | – | – | – | –
15 | COc1ccc2nc3ccccc3c(N3N=C(CBr)CC3=O)c2c1 | 15.9 | > 1000 | 13.5 | – | – | – | –
16 | O=C1CC(CBr)=NN1c1c2ccccc2nc2ccc(Br)cc12 | 13.6 | > 1000 | 17.1 | – | – | – | –
17 | O=C1CC(CBr)=NN1c1c2ccccc2nc2ccc(Cl)cc12 | 16.4 | > 1000 | 15.9 | – | – | – | –
18 | CC1=NN(c2c3ccccc3nc3c(Cl)cc(Cl)cc23)C(=O)C1 | 14.7 | > 1000 | 17.6 | – | – | – | –
19 | CC1=NN(c2c3ccccc3nc3ccccc23)C(=O)C1 | 8.6 | > 1000 | 10.8 | – | – | – | –
